Calls of active or inactive are those of the source.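 The calls were made as follows: active = inhibition of at least 50%; inactive = inhibition below 50%.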
Molecular target: Diacylglycerol lipase-beta (Mus musculus) (UniProt Q91WC9)
Assay: mouse DAGLb inhibitors by competitive ABPP, late-stage follow-up, biochemical, gel-based fluorescence, overexpressed mouse, set 3 (AID 602300)
Settings: HEK293T membrane mDAGLb, at 1 µM, stronger effect = higher value
Method in brief: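 Test system: HEK293T membranes with overexpressed mouse DAGLb; Amount: 0.3 mg/mL membrane protein; Technique: SDS-PAGE with in-gel fluorescence scan, band integrated optical density; Schedule: 30 min compound plus 30 min probe, 37 °C; Measure: percent inhibition of DAGLb band versus DMSO and blank-gel references; Medium: Dulbecco's PBS (DPBS).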

Chain of Diacylglycerol lipase-beta (Mus musculus) (Q91WC9 whole entry, looked up): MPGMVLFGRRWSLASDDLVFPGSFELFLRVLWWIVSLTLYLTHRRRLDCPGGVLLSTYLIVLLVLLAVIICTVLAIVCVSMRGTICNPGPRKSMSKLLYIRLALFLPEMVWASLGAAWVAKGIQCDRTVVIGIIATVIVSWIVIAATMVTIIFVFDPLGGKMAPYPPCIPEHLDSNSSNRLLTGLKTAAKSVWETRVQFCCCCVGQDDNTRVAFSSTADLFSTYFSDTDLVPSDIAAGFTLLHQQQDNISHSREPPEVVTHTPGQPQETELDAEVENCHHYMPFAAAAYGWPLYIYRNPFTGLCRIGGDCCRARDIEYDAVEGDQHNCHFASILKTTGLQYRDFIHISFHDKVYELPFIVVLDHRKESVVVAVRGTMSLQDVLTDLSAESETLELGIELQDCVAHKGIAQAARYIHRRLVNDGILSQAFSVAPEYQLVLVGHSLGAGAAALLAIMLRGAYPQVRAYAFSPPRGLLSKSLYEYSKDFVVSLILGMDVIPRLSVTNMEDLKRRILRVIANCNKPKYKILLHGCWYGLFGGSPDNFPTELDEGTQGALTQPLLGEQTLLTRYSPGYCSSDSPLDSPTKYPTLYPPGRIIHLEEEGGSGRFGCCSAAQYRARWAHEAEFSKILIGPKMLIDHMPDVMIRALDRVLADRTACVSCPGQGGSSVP

inhibition	SMILES
84%	O=C(N1CCCCC1Cc1ccccc1)n1cc(-c2ccc(-c3cccc(CO)c3)cc2)nn1 (configuration not stated)
39% (inactive)	O=C(c1ccc(-c2ccc(-c3cn(C(=O)N4CCCCC4Cc4ccccc4)nn3)cc2)cc1)N1CCCCC1 (configuration not stated)
50%	O=C(O)c1cccc(-c2ccc(-c3cn(C(=O)N4CCCCC4Cc4ccccc4)nn3)cc2)c1 (configuration not stated)
4% (inactive)	O=C(O)c1cccc(-c2ccc(-c3cn(C(=O)N4CCCCC4CCc4ccccc4)nn3)cc2)c1 (configuration not stated)
6% (inactive)	O=C(O)c1cccc(-c2ccc(-c3cn(C(=O)N4CCCCC4c4ccccc4)nn3)cc2)c1 (configuration not stated)
0% (inactive)	NC(=O)c1ccc(-c2ccc(-c3cn(C(=O)N4CCCCC4c4ccccc4)nn3)cc2)cc1 (configuration not stated)
0% (inactive)	O=C(c1cccc(-c2ccc(-c3cn(C(=O)N4CCCCC4c4ccccc4)nn3)cc2)c1)N1CCCCC1 (configuration not stated)
1% (inactive)	O=C(O)c1ccc(-c2ccc(-c3cn(C(=O)N4CCCCC4CCc4ccccc4)nn3)cc2)cc1 (configuration not stated)
0% (inactive)	O=C(N1CCCCC1c1ccccc1)n1cc(-c2ccc(-c3cccc(CO)c3)cc2)nn1 (configuration not stated)
0% (inactive)	O=C(N1CCCCC1c1ccccc1)n1cc(-c2ccc(-c3ccccc3CO)cc2)nn1 (configuration not stated)
0% (inactive)	O=C(c1ccc(-c2ccc(-c3cn(C(=O)N4CCCCC4c4ccccc4)nn3)cc2)cc1)N1CCCCC1 (configuration not stated)
0% (inactive)	O=C(N1CCCCC1c1ccccc1)n1cc(-c2ccc(-c3ccc(CO)cc3)cc2)nn1 (configuration not stated)

Source: PubChem BioAssay AID602300 (The Scripps Research Institute Molecular Screening Center, 2012)
